Assay type in all cases: functional, cell-based
The test system of assay [1] is KB. The assay is described as follows: Cytotoxicity against human KB cells for 72 hrs under normoxic condition by MTT assay. The procedure, abridged: (§1)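 RPMI-1640 with heat-inactivated 10% FBS plus penicillin/streptomycin; hypoxia 3% O2, 5% CO2 or normoxia 20% O2, 5% CO2, 37 °C. Compounds dissolved in DMSO at 10.0 mg/mL (stock), then diluted; cells seeded 5×10³ per well. Viability read by MTT kit; IC50 taken as concentration giving 50% absorbance inhibition versus control cells.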
A general note: Tetrazolium assays rely on reduction of a dye to a coloured formazan, in cell work by metabolically active cells.

Assay [2] concerns KB. The assay is described as follows: Cytotoxicity against human KB cells for 72 hrs under hypoxic condition by MTT assay. The gist of the method: as §1
Assay [3] has as its system SMMC-7721. The assay is described as follows: Cytotoxicity against human SMMC7721 cells for 72 hrs under hypoxic condition by MTT assay. The following applies: SMMC-7721, 72 h. The gist of the method:
as §1

The subject of assay [4] is A549. The assay is described as follows: Cytotoxicity against human A549 cells for 72 hrs under normoxic condition by MTT assay. The following applies: A549, 72 h. The procedure, abridged: as §1
Assay [5] relates to SMMC-7721. The assay is described as follows: Cytotoxicity against human SMMC7721 cells for 72 hrs under normoxic condition by MTT assay. The following applies: SMMC-7721, 72 h. The gist of the method:
as §1

Assay [6] relates to PC-3. The assay is described as follows: Cytotoxicity against human PC3 cells for 72 hrs under hypoxic condition by MTT assay. The following applies: PC-3, 72 h. The procedure, abridged: as §1
Assay [7] relates to K562. The assay is described as follows: Cytotoxicity against human K562 cells for 72 hrs under hypoxic condition by MTT assay. The conditions noted are these: K562, 72 h. The gist of the method:
as §1

Assay [8] concerns K562. The assay is described as follows: Cytotoxicity against human K562 cells for 72 hrs under normoxic condition by MTT assay. The following applies: K562, 72 h. The procedure, abridged:
as §1

In assay [9] the test system is A549. Briefly: Cytotoxicity against human A549 cells for 72 hrs under hypoxic condition by MTT assay. The conditions noted are these: A549, 72 h. The procedure, abridged: as §1
The subject of assay [10] is PC-3. Briefly: Cytotoxicity against human PC3 cells for 72 hrs under normoxic condition by MTT assay. The following applies: PC-3, 72 h. The procedure, abridged:
as §1

This is an account of results in ChEMBL document CHEMBL1687888, “Synthesis, hypoxia-selective cytotoxicity of new 3-amino-1,2,4-benzotriazine-1,4-dioxide derivatives” (Eur J Med Chem, 2011).

Turning to `CCCOCNc1n[n+]([O-])c2cc(OC)ccc2[n+]1[O-]`, the IC50 in assay [1] was found to be 3.2 µM; in [2], 12 µM; in [3] it was 1.07 µM; in [4], 2.81 µM; in assay [5], 2.88 µM; in assay [6], 10.6 µM. In addition, the IC50 stood at 3.52 µM in assay [7], 4.28 µM in assay [8], 2.54 µM in assay [9] and 6.57 µM in [10].
In the case of `O=[N+]([O-])c1cccc(COCNc2n[n+]([O-])c3ccccc3[n+]2[O-])c1`, the IC50 in assay [1] was 0.58 µM; in assay [2] it was 16.6 µM; in assay [3], 0.52 µM; in assay [4], 2.89 µM; in [5], 8.54 µM; in assay [6], more than 100 µM. The IC50 is 0.65 µM in assay [7], 5.65 µM in assay [8], 3.44 µM in [9] and 3.07 µM in assay [10].
For the compound `CCCCCCCOCNc1n[n+]([O-])c2ccccc2[n+]1[O-]`, the IC50 was determined as 2.52 µM in assay [1]; 14 µM in [2]; 3.09 µM in assay [3]; 2.61 µM in assay [4]; 7.03 µM in assay [5]; 0.39 µM in assay [6]. In addition, the IC50 stood at 6.17 µM in assay [7], 2.97 µM in assay [8], 3.49 µM in [9] and 1.21 µM in assay [10].
In the case of `CC(OCNc1n[n+]([O-])c2ccccc2[n+]1[O-])c1ccccc1` (stereo not given), the IC50 in [1] was found to be 2.51 µM; in assay [2], 14 µM; in assay [3] it was 2.47 µM; in [4] it was 2.71 µM; in assay [5], 12.9 µM; in assay [6], 10.7 µM. Also, the IC50 worked out at 2.24 µM in assay [7], 8.72 µM in assay [8], 2.81 µM in [9] and 6.08 µM in [10].
For the compound `CC(C)CCOCNc1n[n+]([O-])c2ccccc2[n+]1[O-]`, the IC50 in assay [1] is 3.04 µM; in [2], 5.21 µM; in assay [3], 2.86 µM; in [4], 7.27 µM; in assay [5], 15.9 µM; in [6], 7.52 µM. The IC50 worked out at 5.85 µM in assay [7], 13.1 µM in assay [8], 2.11 µM in assay [9] and 11.1 µM in assay [10].
In the case of `Nc1n[n+]([O-])c2ccccc2[n+]1[O-]` [TIRAPAZAMINE], the concentration for half-maximal inhibition (IC50) in assay [1] came to 6.29 µM; in assay [2], 18.7 µM; in [3], 4.75 µM; in assay [4], 7.43 µM; in assay [5], 32.8 µM; in assay [6], 1.17 µM. Also, the IC50 in [7] amounted to 1.81 µM; in assay [8], 19.4 µM; in assay [9], 1.93 µM; in assay [10] it was 21 µM.
For the compound `[O-][n+]1nc(NCOCc2ccc(Cl)cc2)[n+]([O-])c2ccccc21`, the IC50 in assay [1] came out at 1.3 µM; in assay [2], 8.26 µM; in assay [3], 0.81 µM; in assay [4], 1.47 µM; in assay [5] it was 14.5 µM; in [6], 5.1 µM. Besides, the IC50 is 1.85 µM in assay [7], 3.26 µM in [8], 2.19 µM in assay [9] and 5.76 µM in assay [10].
Turning to `COc1ccc2c(c1)[n+]([O-])nc(NCOC(C)c1ccccc1)[n+]2[O-]` (stereo not given), the IC50 in assay [1] is 0.22 µM; in assay [2] it was 12.4 µM; in assay [3], 0.74 µM; in assay [4] it was 3.13 µM; in [5], 8.04 µM; in assay [6], more than 100 µM. The IC50 in assay [7] stood at 0.25 µM; in [8], 6.69 µM; in assay [9], 0.22 µM; in [10], 4.14 µM.
For the compound `CCCOCNc1n[n+]([O-])c2ccccc2[n+]1[O-]`, the IC50 in assay [1] was found to be 1.95 µM; in assay [2] it was 10.2 µM; in [3], 5.53 µM; in [4], 7.46 µM; in assay [5] it was 19.5 µM; in assay [6] it was 7.4 µM. Also, the IC50 was 3.89 µM in assay [7], 17.6 µM in assay [8], 3.74 µM in assay [9] and 14.2 µM in assay [10].

What is called IC50 is the concentration that gives 50% inhibition. Low readings indicate greater potency in that assay, high ones weaker potency in that assay.
